MC4R antag cAMP = antagonists of human melanocortin 4 receptor (MC4R) | P32245 | AID 540295 | MC4R-expressing cells, MTII-stimulated cAMP, LANCE TR-FRET | hit rate 0.48% among 360,000 | inhibition, % at 6.5 µM;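 active = inhibition above its plate's cutoff, the mean of tested wells on that plate plus 3 SD, cut at about 29% in these data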;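 also: 0% = Melanotan II alone and 100% = Melanotan II plus saturating MCL0020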
Target sequence (P32245 whole entry, looked up): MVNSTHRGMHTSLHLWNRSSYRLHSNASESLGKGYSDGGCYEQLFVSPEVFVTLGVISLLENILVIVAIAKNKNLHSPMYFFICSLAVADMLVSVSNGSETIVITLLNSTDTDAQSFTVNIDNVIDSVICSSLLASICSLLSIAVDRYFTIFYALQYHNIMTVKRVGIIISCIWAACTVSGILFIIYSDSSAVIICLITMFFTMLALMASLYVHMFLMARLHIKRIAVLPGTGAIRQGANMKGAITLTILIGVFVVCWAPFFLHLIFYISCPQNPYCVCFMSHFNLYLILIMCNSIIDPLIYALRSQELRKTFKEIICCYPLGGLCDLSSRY
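Assay system: human MC4R-expressing U2OS cells; reagent: Melanotan II stimulation of cells; dosing: 6.5 µM single dose; timing: compound 30 min, challenge 1 h, detection 1 h; signal: TR-FRET cAMP assay; replicates: one well per compound, no replicates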
EP2 modulator = modulates human prostaglandin E2 receptor EP2 signaling | EP2-expressing cells, cAMP HTRF FRET, PGE2 co-stimulation | induction, % at 25 µM | hit rate 0.83% among 260,000 | AID 940;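 active = compounds whose cAMP rise, as percent of the full-agonist control response, exceeds 60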;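 also: rat C6 glioma line stably carrying human EP2 under a CMV promoter; the protocol text gives 20 µM as final concentration; 100% = response of wells given 1 µM PGE2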
MC4R barr agon = human MC4R agonism via beta-arrestin; P32245; U2OS MC4R beta-arrestin complementation, luminescence; percent of melanotan II response, DMSO zero; activation, % at 8.9 µM; hit rate 0.98% among 360,000; AID 540308;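 active = activation above a per-plate cutoff, the mean activation of sample wells on that plate plus 3 SD, cut at about 8% in these data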
PGE2 EP2 inh = blocks the human prostaglandin E2 receptor EP2 | hit rate 0.52% among 260,000 | AID 1422 | P43116 | inhibition, % at 25 µM | C6 glioma cells expressing human EP2, cAMP TR-FRET; cells stimulated with saturating PGE2;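 active = percent inhibition above 40 after rounding to a whole number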;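 also: rat C6 glioma host cells with rolipram phosphodiesterase inhibitor present; the protocol text gives 20 µM as final concentration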
T cell modulator = T cell immune modulators affecting CD8 T cell-vesicle binding; 2C CD8+ T cell-vesicle binding, flow cytometry; stronger effect = lower value; response (vesicle binding), % at 7 µM; hit rate 0.068% among 330,000;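 active = response, share of CD8 T cells binding vesicles, and their 90th percentile fluorescence all below set limits, cut at about 80% in these data, passing the limit was not always enough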;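 also: values below 100% mean blocked vesicle binding to the CD8+ T cells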
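incubation = binding step 1.5 h, 37 °C, antibody labelling 20 min, ice | test system = 2C mouse CD8+ T cells | read-out basis = percent CD8+ FL2 mean versus row control | controls = Peptide-free naked vesicles (low) and QL9 vesicles with 0.7% DMSO vehicle (high) | detection = flow cytometry of vesicle-bound cells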
Exocytosis inh = lytic granule exocytosis inhibition; TALL-104 LAMP-1 surface exposure, flow cytometry; cells stimulated with thapsigargin and PMA; inhibition, % at 10 µM; hit rate 0.66% among 360,000; AID 651702;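 active = inhibition above about 55%, limit read from the data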
Numbers without * were called inactive; i = inactive; x = not tested or not shown; ! = repeats disagree. Only some compounds are listed: those with a hit (about 2.6% of all), similar ones and a draw of the others.

SMILES	MC4R antag cAMP	EP2 modulator	MC4R barr agon	PGE2 EP2 inh	T cell modulator	Exocytosis inh
Cc1cc(Br)cn2c(CC(=O)N3CCCCC3)c(-c3ccc(F)cc3)nc12	x	x	x	x	x	-4
C[C@@H](O)CN(CCN(C[C@@H](C)O)C[C@@H](C)O)C[C@@H](C)O.O=[N+]([O-])O.[Cu]	x	14	x	41*	x	x
C[C@]1(O)CCC2C3CC[C@@H]4CC(=O)CC[C@]4(C)C3CC[C@@]21C (some centres not stated)	10	x	1	x	316	-8
CC[C@H]1CN2CCc3cc(OC)c(OC)cc3[C@@H]2C[C@@H]1C[C@H]1NCCc2c1[nH]c1ccc(O)cc21	x	-25	x	61*	x	x
CC1CCN(c2cc(Br)c([N+](=O)[O-])cc2F)CC1	-6	-5	2	3	119	42
CC1=NN(c2ccccc2)C(=O)C1/C=C1\C(=O)NC(=O)N(c2cc(C)cc(C)c2)C1=O (configuration not stated)	5	30	-1	8	192	-4
C[C@H]1O[C@@H](OC2CC[C@]3(C=O)[C@H]4CC[C@]5(C)[C@@H](C6=CC(=O)OC6)CC[C@]5(O)[C@@H]4CC[C@]3(O)C2)CC2OC(C)(C)OC21 (some centres not stated)	-3	x	40*	x	358	-10
CN(CC1COc2ccccc2O1)c1nc(-c2cccnc2)nc2ccccc12 (configuration not stated)	-4	58	3	3	250	87*
CCCN1CCC[C@@H](c2cccc(O)c2)C1	4	20	-1	9	153	-4
CC(=O)O[C@H]1CC[C@@]2(C)C(=CC[C@@H]3[C@@H]2CC[C@]2(C)C(=O)CC[C@@H]32)C1	5	x	4	x	89	-5
CCc1ccc(CNCCc2ccc(F)cc2)cc1	3	-22	0	3	298	-2
CCc1nn(CC(=O)N2CCC3(CC2)OCCO3)c(=O)c2cc3ccccc3n12	6	x	0	x	143	-1
C[C@@]12CC[C@@H]3[C@H](CCC4=CC(=O)CC[C@H]43)[C@H]1CC[C@H]2OC1(O)C(=O)c2ccccc2C1=O	x	-40	x	64*	x	x
CCc1ccc(N2C(=O)NC(=O)/C(=C\C=C\c3ccco3)C2=O)cc1	24	-29	0	61*	509	76*
O=C(Cn1nc(-c2ccc(Cl)cc2)ccc1=O)N1CCC2(CC1)OCCO2	7	9	-3	5	140	-1
Cc1ccc(C(O)(C(=O)OC(C)C)C(O)c2ccccc2)cc1 (configuration not stated)	x	x	x	x	x	-3
CCOC(=O)C1(c2ccccc2)CCN(CC(=O)Nc2cccc3ccccc23)CC1	21	63*	4	6	920	-2
COc1cc2c(cc1O)[C@@H]1Cc3ccc(OC)c(O)c3CN1CC2	-3	x	-1	x	493	3
C[C@H]1O[C@@H](O[C@H]2[C@@H](O)C[C@H](O[C@H]3[C@@H](O)C[C@H](O[C@H]4CC[C@@]5(C)[C@H](CC[C@@H]6[C@@H]5CC[C@]5(C)[C@@H](C7=CC(=O)OC7)CC[C@]65O)C4)O[C@@H]3C)O[C@@H]2C)C[C@H](O)[C@@H]1O	x	16	x	11	x	x
C[N+]1([O-])[C@@H]2CC(OC(=O)[C@H](CO)c3ccccc3)C[C@H]1[C@@H]1O[C@@H]12 (some centres not stated)	4	x	-1	x	592	-3
C[N+]1([O-])[C@@H]2CC(OC(=O)[C@@H](CO)c3ccccc3)C[C@H]1[C@H]1O[C@H]12 (some centres not stated)	x	29	x	49*	x	x
COc1ccc(C[C@@H]2C(=O)N[C@H](C)C(=O)N(C)[C@@H]3C(=O)N(C)[C@@H](Cc4ccc(O)c(c4)Oc4ccc(cc4)[C@H]3O)C(=O)N[C@@H](C)C(=O)N[C@H](C)C(=O)N2C)cc1	x	27	x	43*	x	x
Cn1c(O)c(C=Nc2ccc(Br)cc2)c(=O)n(C)c1=O	5	x	1	x	236	-4
O=C1NC(=O)N(Cc2ccc(F)cc2)C(=O)/C1=C\C=C\c1ccco1	3	-71	-3	78*	491	10
O=C1NC(=S)NC(=O)C1=Cc1ccc(Br)s1	13	x	-1	x	188	72*
SMILES	MC4R antag cAMP	EP2 modulator	MC4R barr agon	PGE2 EP2 inh	T cell modulator	Exocytosis inh
COc1ccc(OCC(=O)N2CCN(C3CCCCC3)CC2)cc1	x	-27	x	6	x	x
COc1cc2c(cc1O)C[C@@H]1c3c(cc(O)c(OC)c3-2)CCN1C	x	-10	x	13	x	x
Cc1ccccc1C(=O)NC(Oc1ccccc1)C(Cl)(Cl)Cl (configuration not stated)	2	63*	4	5	106	0
CCN(CC)P(=O)(/C=C(\Cl)c1ccccc1)/C=C(\Cl)c1ccccc1	0	18	-3	5	324	-1
CCc1nn2c(=O)c(F)c(N3CCNCC3)nc2s1	11	x	0	x	x	1
C[C@]12Cc3cnc(-c4ccccc4)nc3C[C@@H]1CC[C@H]1[C@H]2CC[C@@]2(C)[C@H]1CC[C@]2(C)O	x	0	x	49*	x	x
Cn1cccc1/C=C1/C(=O)NC(=S)N(Cc2ccc(F)cc2)C1=O	5	-74	-4	32	291	58*
Cc1c(C)c2ccc(OCC(=O)N3C[C@H]4C[C@@H](C3)c3cccc(=O)n3C4)c(C)c2oc1=O	12	x	-1	x	316	-1
CN(C)CP(=O)(Nc1ccccc1)N(C)C (configuration not stated)	1	8	-1	3	322	-2
O=c1[nH]c(=O)n(Cc2ccccc2)c(O)c1C=NCCN1CCNCC1	13	13	-2	11	874	-1
C[C@H](Br)CN(C[C@H](C)Br)c1ccc2c(c1)Cc1ccccc1-2	x	-27	x	57*	x	x
COC(=O)[C@@H]1C(=O)[C@H](C(=O)OC)[C@@H]2CC[C@H]1N2C	x	45	x	43*	x	x
O[C@H](CN1CC1)[C@@H](O)CN1CC1	x	22	x	42*	x	x
Cc1ccc(C=C2C(=O)NC(=S)NC2=O)o1	x	-106	x	114*	x	x
O=C(O)[C@@H](O)[C@@H](O)[C@@H]1[O][Sb][O][C@@H]1CO	x	10	x	51*	x	x
CCOC(=O)C1(c2ccccc2)CCN(CCC(=O)Nc2ccccc2OC)CC1	11	x	1	x	146	3
O=C1NC(=O)C(=Cc2ccc(-c3ccccc3[N+](=O)[O-])o2)C(=O)N1	28	-38	-1	16	i	76*
